# What was measured:
# Type in all cases: functional
# COLO 205 = assay: Growth inhibition of human COLO205 cells at 10 uM after 48 hrs by SRB assay; conditions: COLO 205, 48 h, read-out: GI
# Procedure, shortened: (§1)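 Cells grown in RPMI 1640 with 5% FBS and 2 mM L-glutamine, plated at 5000–40,000 cells/well by doubling time and preincubated 24 h (37 °C, 5% CO2); a time-zero plate is TCA-fixed. Single dose added, then 48 h incubation. Fixed with cold TCA, stained with 0.4% SRB, dye solubilized in 10 mM Tris base, absorbance at 515 nm; percent growth vs time-zero and untreated control.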
# [1] = Growth inhibition of human HCC2998 cells at 10 uM after 48 hrs by SRB assay; conditions: HCC 2998, 48 h, read-out: GI; procedure, shortened: as §1
# NCI-H522 = assay: Growth inhibition of human NCI-H522 cells at 10 uM after 48 hrs by SRB assay; conditions: NCI-H522, 48 h, read-out: GI; procedure, shortened: as §1
# NCI-H226 = assay: Growth inhibition of human NCI-H226 cells at 10 uM after 48 hrs by SRB assay; conditions: NCI-H226, 48 h, read-out: GI; procedure, shortened: as §1
# NCI-H23 = assay: Growth inhibition of human NCI-H23 cells at 10 uM after 48 hrs by SRB assay; conditions: NCI-H23, 48 h, read-out: GI; procedure, shortened: as §1
# HOP-92 = assay: Growth inhibition of human HOP92 cells at 10 uM after 48 hrs by SRB assay; conditions: HOP-92, 48 h, read-out: GI; procedure, shortened: as §1
# HOP-62 = assay: Growth inhibition of human HOP62 cells at 10 uM after 48 hrs by SRB assay; conditions: HOP-62, 48 h, read-out: GI; procedure, shortened: as §1
# MOLT-4 = assay: Growth inhibition of human MOLT4 cells at 10 uM after 48 hrs by SRB assay; conditions: MOLT-4, 48 h, read-out: GI; procedure, shortened: as §1
# CCRF-CEM = assay: Growth inhibition of human CCRF-CEM cells at 10 uM after 48 hrs by SRB assay; conditions: read-out: GI; procedure, shortened: as §1
# K562 = assay: Growth inhibition of human K562 cells at 10 uM after 48 hrs by SRB assay; conditions: K562, 48 h, read-out: GI; procedure, shortened: as §1
# SR = assay: Growth inhibition of human SR cells at 10 uM after 48 hrs by SRB assay; conditions: read-out: GI
# Procedure, shortened: (§2)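 NCI 60-cell-line screen with a single 10 µM dose. Cells are grown in RPMI 1640 with 5% FBS and 2 mM L-glutamine, plated at 5000–40,000 cells/well according to doubling time, and preincubated 24 h at 37 °C, 5% CO2; time-zero plates are TCA-fixed at that point. Drug exposure is 48 h. Adherent cells are fixed with cold TCA, stained with 0.4% SRB in 1% acetic acid and read at 515 nm. Percent growth is calculated relative to time-zero and untreated controls and reported as GI%.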
# A549 = assay: Growth inhibition of human A549 cells at 10 uM after 48 hrs by SRB assay; conditions: A549, 48 h, read-out: GI; procedure, shortened: as §1
# Hs-578T = assay: Growth inhibition of human Hs578T cells at 10 uM after 48 hrs by SRB assay; conditions: read-out: GI; procedure, shortened: as §1
# MDA-MB-231 = assay: Growth inhibition of human MDA-MB-231 cells at 10 uM after 48 hrs by SRB assay; conditions: MDA-MB-231, 48 h, read-out: GI; procedure, shortened: as §1
# SN12C = assay: Growth inhibition of human SN12C cells at 10 uM after 48 hrs by SRB assay; conditions: read-out: GI; procedure, shortened: as §2
# ACHN = assay: Growth inhibition of human ACHN cells at 10 uM after 48 hrs by SRB assay; conditions: read-out: GI; procedure, shortened: as §1
# CAKI-1 = assay: Growth inhibition of human Caki1 cells at 10 uM after 48 hrs by SRB assay; conditions: CAKI-1, 48 h, read-out: GI; procedure, shortened: as §1
# 786-0 = assay: Growth inhibition of human 786-0 cells at 10 uM after 48 hrs by SRB assay; conditions: 786-0, 48 h, read-out: GI; procedure, shortened: as §1
# SK-OV-3 = assay: Growth inhibition of human SKOV3 cells at 10 uM after 48 hrs by SRB assay; conditions: SK-OV-3, 48 h, read-out: GI; procedure, shortened: as §2
# OVCAR-5 = assay: Growth inhibition of human OVCAR5 cells at 10 uM after 48 hrs by SRB assay; conditions: OVCAR-5, 48 h, read-out: GI; procedure, shortened: as §1
# OVCAR-8 = assay: Growth inhibition of human OVCAR8 cells at 10 uM after 48 hrs by SRB assay; conditions: OVCAR-8, 48 h, read-out: GI; procedure, shortened: as §1
# OVCAR-3 = assay: Growth inhibition of human OVCAR3 cells at 10 uM after 48 hrs by SRB assay; conditions: OVCAR-3, 48 h, read-out: GI; procedure, shortened: as §1
# IGROV-1 = assay: Growth inhibition of human IGROV1 cells at 10 uM after 48 hrs by SRB assay; conditions: IGROV-1, 48 h, read-out: GI; procedure, shortened: as §1
# SK-MEL-5 = assay: Growth inhibition of human SK-MEL-5 cells at 10 uM after 48 hrs by SRB assay; conditions: SK-MEL-5, 48 h, read-out: GI; procedure, shortened: as §1
# M14 = assay: Growth inhibition of human M14 cells at 10 uM after 48 hrs by SRB assay; conditions: M14, 48 h, read-out: GI; procedure, shortened: as §1
# LOX IMVI = assay: Growth inhibition of human LOXIMVI cells at 10 uM after 48 hrs by SRB assay; conditions: read-out: GI; procedure, shortened: as §1
# Malme-3M = assay: Growth inhibition of human MALME-3M cells at 10 uM after 48 hrs by SRB assay; conditions: read-out: GI; procedure, shortened: as §1
# SNB-75 = assay: Growth inhibition of human SNB75 cells at 10 uM after 48 hrs by SRB assay; conditions: SNB-75, 48 h, read-out: GI; procedure, shortened: as §2
# SF-539 = assay: Growth inhibition of human SF539 cells at 10 uM after 48 hrs by SRB assay; conditions: SF-539, 48 h, read-out: GI; procedure, shortened: as §1
# SW-620 = assay: Growth inhibition of human SW620 cells at 10 uM after 48 hrs by SRB assay; conditions: SW-620, 48 h, read-out: GI; procedure, shortened: as §2
# HT-29 = assay: Growth inhibition of human HT-29 cells at 10 uM after 48 hrs by SRB assay; conditions: HT-29, 48 h, read-out: GI; procedure, shortened: as §1
# KM12 = assay: Growth inhibition of human KM12 cells at 10 uM after 48 hrs by SRB assay; conditions: KM12, 48 h, read-out: GI; procedure, shortened: as §1
Structure (SMILES),inhibition of growth at 10 µM (COLO 205),inhibition of growth at 10 µM [1],inhibition of growth at 10 µM (NCI-H522),inhibition of growth at 10 µM (NCI-H226),inhibition of growth at 10 µM (NCI-H23),inhibition of growth at 10 µM (HOP-92),inhibition of growth at 10 µM (HOP-62),inhibition of growth at 10 µM (MOLT-4),inhibition of growth at 10 µM (CCRF-CEM),inhibition of growth at 10 µM (K562),inhibition of growth at 10 µM (SR),inhibition of growth at 10 µM (A549),inhibition of growth at 10 µM (Hs-578T),inhibition of growth at 10 µM (MDA-MB-231),inhibition of growth at 10 µM (SN12C),inhibition of growth at 10 µM (ACHN),inhibition of growth at 10 µM (CAKI-1),inhibition of growth at 10 µM (786-0),inhibition of growth at 10 µM (SK-OV-3),inhibition of growth at 10 µM (OVCAR-5),further results
O=c1c2cccc3c(Nc4c(F)cccc4F)ccc(c32)c2nc3ccccc3n12,< 20%,27.3%,< 20%,24.9%,< 20%,35.8%,< 20%,25.9%,27.5%,< 20%,78.5%,< 20%,< 20%,< 20%,< 20%,< 20%,38%,< 20%,< 20%,< 20%,inhibition of growth at 10 µM (OVCAR-8): < 20%; inhibition of growth at 10 µM (OVCAR-3): < 20%; inhibition of growth at 10 µM (IGROV-1): 46.6%; inhibition of growth at 10 µM (SK-MEL-5): < 20%; inhibition of growth at 10 µM (M14): < 20%; inhibition of growth at 10 µM (LOX IMVI): < 20%; inhibition of growth at 10 µM (Malme-3M): < 20%; inhibition of growth at 10 µM (SNB-75): 20.1%; inhibition of growth at 10 µM (SF-539): < 20%; inhibition of growth at 10 µM (SW-620): < 20%; inhibition of growth at 10 µM (HT-29): < 20%; inhibition of growth at 10 µM (KM12): 21.1%
CCCCNc1ccc2c3c1cccc3c(=O)n1c3ccccc3nc21,< 20%,26%,28.1%,26.3%,40%,38.8%,< 20%,30.6%,25%,21.2%,84.4%,23.4%,< 20%,20.2%,< 20%,< 20%,56.8%,< 20%,< 20%,< 20%,inhibition of growth at 10 µM (OVCAR-8): < 20%; inhibition of growth at 10 µM (OVCAR-3): < 20%; inhibition of growth at 10 µM (IGROV-1): 58.2%; inhibition of growth at 10 µM (SK-MEL-5): 24.5%; inhibition of growth at 10 µM (M14): < 20%; inhibition of growth at 10 µM (LOX IMVI): 24.1%; inhibition of growth at 10 µM (Malme-3M): < 20%; inhibition of growth at 10 µM (SNB-75): 26.6%; inhibition of growth at 10 µM (SF-539): < 20%; inhibition of growth at 10 µM (SW-620): < 20%; inhibition of growth at 10 µM (HT-29): < 20%; inhibition of growth at 10 µM (KM12): 22.3%
O=c1c2cccc3c(NC4CCCCC4)ccc(c32)c2nc3ccccc3n12,24.4%,48.3%,38.5%,28%,54%,51.5%,< 20%,50.2%,34.6%,33.1%,98.9%,33.5%,< 20%,< 20%,< 20%,27.1%,52.8%,< 20%,< 20%,< 20%,inhibition of growth at 10 µM (OVCAR-8): < 20%; inhibition of growth at 10 µM (OVCAR-3): < 20%; inhibition of growth at 10 µM (IGROV-1): 58.8%; inhibition of growth at 10 µM (SK-MEL-5): 33.9%; inhibition of growth at 10 µM (M14): < 20%; inhibition of growth at 10 µM (LOX IMVI): 26.6%; inhibition of growth at 10 µM (Malme-3M): < 20%; inhibition of growth at 10 µM (SNB-75): < 20%; inhibition of growth at 10 µM (SF-539): < 20%; inhibition of growth at 10 µM (SW-620): < 20%; inhibition of growth at 10 µM (HT-29): 23.1%; inhibition of growth at 10 µM (KM12): < 20%
O=c1c2cccc3c(Nc4ccccn4)ccc(c32)c2nc3ccccc3n12,29%,31.5%,43.4%,30.4%,34.5%,45.1%,32.2%,38.2%,48.2%,53.5%,29.8%,29.1%,< 20%,29.4%,28.3%,23.9%,48.2%,< 20%,< 20%,< 20%,inhibition of growth at 10 µM (OVCAR-8): 24.6%; inhibition of growth at 10 µM (OVCAR-3): 30%; inhibition of growth at 10 µM (IGROV-1): 43.4%; inhibition of growth at 10 µM (SK-MEL-5): 48.2%; inhibition of growth at 10 µM (M14): < 20%; inhibition of growth at 10 µM (LOX IMVI): 30.4%; inhibition of growth at 10 µM (Malme-3M): < 20%; inhibition of growth at 10 µM (SNB-75): 21.4%; inhibition of growth at 10 µM (SF-539): < 20%; inhibition of growth at 10 µM (SW-620): 22.9%; inhibition of growth at 10 µM (HT-29): 35.4%; inhibition of growth at 10 µM (KM12): 25.2%
